Activity calls are given as the source filed them. *1 amine or outer side, *2 acyl side, *3 side chain or, on linkers, in order; H or OH if unused. Where a SMILES comes first, the peptide text is derived from it. Bridges are numbered along the chain shown (N, C = ends). [ ]: non-standard residue; d: D form. The star is where a group is joined. βGlc = OC[C@H]1O[C@@H](*)[C@H](O)[C@@H](O)[C@@H]1O; Dmt = Cc1cc(O)cc(C)c1C[C@H](N)C(=O)O; dPen = CC(C)(S)[C@@H](N)C(=O)O; Aic = NC1(C(=O)O)Cc2ccccc2C1; CH2CH2 = C(C[*:2])[*:1]
Legend:
[1] = molecular target: Mu-type opioid receptor (Rattus norvegicus) (UniProt P33535); test: Agonist activity at rat mu opioid receptor expressed in rat C6 cells assessed as stimulation of [35S]-GTPgammaS binding after 1 hr by GF/C filters relative to control; type: functional, cell-based
Chain of Mu-type opioid receptor (Rattus norvegicus) (P33535 whole entry): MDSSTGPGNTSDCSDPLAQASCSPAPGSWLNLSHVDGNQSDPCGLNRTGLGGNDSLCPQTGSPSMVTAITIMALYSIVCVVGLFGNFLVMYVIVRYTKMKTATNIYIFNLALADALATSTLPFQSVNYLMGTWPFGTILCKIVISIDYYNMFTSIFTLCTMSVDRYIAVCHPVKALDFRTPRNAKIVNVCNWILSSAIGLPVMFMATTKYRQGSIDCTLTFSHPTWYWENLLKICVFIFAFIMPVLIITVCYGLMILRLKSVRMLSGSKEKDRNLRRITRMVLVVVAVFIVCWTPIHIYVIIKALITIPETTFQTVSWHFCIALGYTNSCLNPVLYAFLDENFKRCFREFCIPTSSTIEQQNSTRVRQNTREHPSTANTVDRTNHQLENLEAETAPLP
Outline: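 C6 glioma membranes (rat MOPr, stable; 10–20 μg protein) incubated 1 h at room temperature in 50 mM Tris-HCl, 100 mM NaCl, 5 mM MgCl2, pH 7.4, with 0.1 nM [35S]GTPγS, 30 μM GDP and varying peptide concentrations. GF/C filtration, counting. […] EC50 and maximum from nonlinear regression. At least three assays in duplicate.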

[2] = molecular target: Delta-type opioid receptor (Rattus norvegicus) (UniProt P33533); test: Agonist activity at rat delta opioid receptor expressed in rat C6 cells assessed as stimulation of [35S]-GTPgammaS binding after 1 hr by GF/C filters relative to control; type: functional, cell-based
Chain of Delta-type opioid receptor (Rattus norvegicus) (P33533 whole entry): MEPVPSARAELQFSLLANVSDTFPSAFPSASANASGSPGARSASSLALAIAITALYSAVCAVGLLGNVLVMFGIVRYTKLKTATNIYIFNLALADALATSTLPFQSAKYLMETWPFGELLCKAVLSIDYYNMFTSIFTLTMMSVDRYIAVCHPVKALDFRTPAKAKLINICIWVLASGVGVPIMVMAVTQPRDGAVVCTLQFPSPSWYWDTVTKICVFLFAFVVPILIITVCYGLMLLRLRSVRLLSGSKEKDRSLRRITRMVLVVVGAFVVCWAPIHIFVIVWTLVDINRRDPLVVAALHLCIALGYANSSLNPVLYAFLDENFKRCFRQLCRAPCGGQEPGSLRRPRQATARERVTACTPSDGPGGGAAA
Outline: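 Membranes (10–20 μg protein) from C6 glioma cells stably expressing rat DOPr, incubated 1 h at room temperature in 50 mM Tris-HCl, 100 mM NaCl, 5 mM MgCl2, pH 7.4, with 0.1 nM [35S]GTPγS, 30 μM GDP and varied peptide concentrations. GF/C filtration, scintillation counting. […] At least three assays in duplicate.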

[3] = molecular target: Kappa-type opioid receptor (Homo sapiens) (UniProt P41145); test: Agonist activity at human kappa opioid receptor expressed in rat C6 cells assessed as stimulation of [35S]-GTPgammaS binding after 1 hr by GF/C filters relative to control; type: functional, cell-based
Chain of Kappa-type opioid receptor (Homo sapiens) (P41145 whole entry): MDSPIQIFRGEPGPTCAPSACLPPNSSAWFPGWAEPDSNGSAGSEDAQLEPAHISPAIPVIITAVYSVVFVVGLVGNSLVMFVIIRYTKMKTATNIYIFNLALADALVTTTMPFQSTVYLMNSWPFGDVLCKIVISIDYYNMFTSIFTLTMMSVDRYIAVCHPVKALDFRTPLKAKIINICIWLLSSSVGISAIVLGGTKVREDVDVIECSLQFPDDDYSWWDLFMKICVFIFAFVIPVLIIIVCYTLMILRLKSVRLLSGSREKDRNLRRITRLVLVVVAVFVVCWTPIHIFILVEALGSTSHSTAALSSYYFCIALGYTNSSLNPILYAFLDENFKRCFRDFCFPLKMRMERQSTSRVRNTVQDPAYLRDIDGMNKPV

[4] = molecular target: Delta-type opioid receptor (Rattus norvegicus) (UniProt P33533); test: Antagonist activity at rat delta opioid receptor expressed in rat C6 cells assessed as [35S]-GTPgammaS binding after 1 hr by GF/C filters; type: functional, cell-based
Outline: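 Membranes (10–20 μg protein/well) from C6 glioma cells stably expressing rat DOPr were incubated 1 h at room temperature in 50 mM Tris-HCl, 100 mM NaCl, 5 mM MgCl2, pH 7.4, with 0.1 nM [35S]GTPγS and 30 μM GDP. Bound label was filtered, washed 10× with cold buffer, and scintillation-counted. Ke was derived by formula using a single peptide concentration. Mean ± SEM, ≥3 assays in duplicate.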

[5] = system: Mus musculus; test: Antinociceptive effect in C57BL/6 mouse assessed as tail withdrawal latency at 10 mg/kg, ip by warm water tail withdrawal assay relative to 20 secs cutoff time; type: functional; settings: route intraperitoneal
Outline: (§1)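 Adult male and female C57BL/6 mice (20–35 g, 8–16 weeks). Saline ip, then baseline latency 30 min later. Cumulative ip doses in saline were given at 30 min intervals, with latency read 30 min after each dose. Tail tip (2–3 cm) placed in 50 °C water; withdrawal or flick latency recorded, 20 s cutoff.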

[6] = organism: Mus musculus; test: Antinociceptive effect in C57BL/6 mouse assessed as tail withdrawal latency by warm water tail withdrawal assay relative to 20 secs cutoff time; type: functional, organism-based; outline: as §1
[7] = system: Mus musculus; test: Antinociceptive effect in C57BL/6 mouse assessed as tail withdrawal latency at 10 mg/kg, ip measured between 30 and 60 mins by warm water tail withdrawal assay relative to 20 secs cutoff time; type: functional, organism-based; parameters: dose 10 mg/kg
[8] = system: Mus musculus; test: Antinociceptive effect in C57BL/6 mouse assessed as tail withdrawal latency at 10 mg/kg, ip by warm water tail withdrawal assay in presence of 3.2 mg/kg, ip naltrexone nonselective opioid antagonist; type: functional, organism-based
Outline: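 C57BL/6 mice, both sexes. Saline or 3.2 mg/kg naltrexone ip 30 min before 10 mg/kg test compound ip, all in saline. Tail-withdrawal latency in 50 °C water (20 s cutoff) read 30 min after pretreatment and 30 min after test injection.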

[9] = system: Mus musculus; test: Antinociceptive effect in C57BL/6 mouse assessed as maximum effect at 10 mg/kg, ip after 30 mins by acute tolerance/warm water tail withdrawal assay; type: functional, organism-based; parameters: dose 10 mg/kg
Outline: (§2)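 Separate groups of C57BL/6 mice got ip saline or 10 mg/kg compound after baseline, with 50 °C tail-withdrawal latency (20 s cutoff) at 15, 30, 45, 60 and 90 min. At 90–120 min all mice received 10 mg/kg ip, read at 15, 30, 60 and 90 min. AUC over baseline was computed per mouse and averaged by group; naive and pretreated groups compared by t-test.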

[10] = system: Mus musculus; test: Antinociceptive effect in C57BL/6 mouse assessed as maximum effect at 10 mg/kg, ip after 90 mins by acute tolerance/warm water tail withdrawal assay; type: functional, organism-based; parameters: dose 10 mg/kg; outline: as §2
[11] = system: Mus musculus; test: Antinociceptive effect in C57BL/6 mouse assessed as maximum effect at 10 mg/kg, ip after 90 mins followed by treated with second dose measured up to 200 mins by acute tolerance/warm water tail withdrawal assay; type: functional, organism-based; parameters: dose 10 mg/kg; outline: as §2

SMILES | Efficacy [1] [%] | Efficacy [2] | Efficacy [3] | Ke [4] [nM] | Activity [5] [%] | Activity [6] | Activity [7] | Activity [8] | Activity [9] | Activity [10] | Activity [11]
Cc1cc(O)cc(C)c1C[C@H](N)C(=O)N[C@@H]1CSCCSC(C)(C)[C@H](C(=O)O)NC(=O)C2(Cc3ccccc3C2)NC1=O (H-[Dmt][dC][Aic][dPen]-OH; linker 2-4 via CH2CH2) | 59 | inactive | inactive | 4.4 | – | – | – | – | – | – | –
Cc1cc(O)cc(C)c1C[C@H](N)C(=O)N[C@@H]1CSCCSC(C)(C)[C@H](C(=O)N[C@@H](CO[C@@H]2O[C@H](CO)[C@@H](O)[C@H](O)[C@H]2O)C(N)=O)NC(=O)C2(Cc3ccccc3C2)NC1=O (H-[Dmt][dC][Aic][dPen]S(βGlc)-NH2; linker 2-4 via CH2CH2) | – | inactive | inactive | 6.1 | 80 | Dose-dependent effect | Active | inactive | Active | inactive | Active
Cc1cc(O)cc(C)c1C[C@H](N)C(=O)N[C@@H]1CSCCSC(C)(C)[C@H](C(=O)N[C@@H](CO)C(N)=O)NC(=O)C2(Cc3ccccc3C2)NC1=O (H-[Dmt][dC][Aic][dPen]S-NH2; linker 2-4 via CH2CH2) | – | inactive | inactive | – | – | – | – | – | – | – | –
Cc1cc(O)cc(C)c1C[C@H](N)C(=O)N[C@@H]1CSCCSC(C)(C)[C@H](C(=O)N[C@@H](CO)C(=O)O)NC(=O)C2(Cc3ccccc3C2)NC1=O (H-[Dmt][dC][Aic][dPen]S-OH; linker 2-4 via CH2CH2) | – | inactive | inactive | – | – | – | – | – | – | – | –
